# Results gathered from unrelated publications.
# Each line is one published result; the experiments were not run side by side.
# ABL1: Tyrosine-protein kinase ABL1 (ABL1, Homo sapiens, UniProt P00519)
Compound,target,observed,mode,technique,concentration,quantity,result
Cn1cc(-c2cccc(N3CCc4c(sc5c4CC(C)(C)C5)C3=O)c2CO)cc(Nc2ccncn2)c1=O,ABL1,enzyme activity,inhibitor,,1 µM,inhibition,-1%
C#Cc1n[nH]c2c(-c3cn(C(C)c4ccccn4)c(=O)[nH]c3=O)cc(F)cc12 (stereo not shown),ABL1,enzyme activity,inhibitor,,1 µM,inhibition,-8.5%
O=C(Nc1cccnn1)N1CCN([C@@H]2CCOc3cc(C(F)(F)F)ccc32)CC1,ABL1,enzyme activity,inhibitor,,20 µM,inhibition,-3%
Nc1ncc(-c2nc(N3CCOCC3)nc(N3CCOCC3)n2)c(C(F)F)n1,"Tyrosine-protein kinase ABL1, non-phosphorylated (ABL1, Homo sapiens, UniProt P00519, T315I)",binding,,competition with immobilised ligand,10 µM,remaining binding,89%
N#CC1(c2ccccn2)CCN(Cc2cc(C(=O)O)c(=O)n3ccccc23)CC1,"Tyrosine-protein kinase ABL1, phosphorylated (ABL1, Homo sapiens, UniProt P00519, H396P)",cell-free assay,,competition with immobilised ligand,1 µM,remaining binding,91%
Cc1nn(C)cc1-c1nc2c(N3CCN(Cc4ccc(Cl)cc4)CC3)c(Cl)cnc2[nH]1,"Tyrosine-protein kinase ABL1, phosphorylated (ABL1, Homo sapiens, UniProt P00519, Q252H)",binding,,competition with immobilised ligand,1 µM,remaining binding,84%
Cn1cncc1[C@@](O)(COc1ccc(C#N)cc1-c1ccc(OC(F)(F)F)cc1)c1ccc(C#N)cc1,"Tyrosine-protein kinase ABL1, non-phosphorylated (ABL1, Homo sapiens, UniProt P00519, Q252H)",cell-free assay,,competition with immobilised ligand,1 µM,remaining binding,76%
Cn1cc(-c2cc(F)cc(N3CCn4c(cc5c4CCCC5)C3=O)c2CO)cc(Nc2ccc(N3CCN(C4COC4)CC3)cn2)c1=O,"Tyrosine-protein kinase ABL1 (ABL1, Homo sapiens, UniProt P00519, Y253F)",enzyme activity,inhibitor,,0.1 µM,inhibition,3%
O=c1[nH]c2ccccc2n1C1CCN(Cc2ccc(-c3[nH]c4cc5ncnc5cc4nc3-c3ccccc3)cc2)CC1,ABL1,cell-free assay,,,0.5 µM,remaining signal,98.2%
C#Cc1n[nH]c2c(-c3cn([C@@H](C)c4ccccc4)c(=O)[nH]c3=O)cc(F)cc12,ABL1,enzyme activity,inhibitor,,0.1 µM,inhibition,-2.2%
